Measurements from ChEMBL document CHEMBL4706506 (Eur J Med Chem, 2020).
Active and inactive are the calls of the source. No cut-off for these calls is given here.

Tests used:
B16-F0 [1] = assay: Inhibition of tubulin polymerization in mouse B16-F0 cells at 40 nM measured after 6 hrs by DAPI staining based immunofluorescent assay relative to control; type: cell-based
How it was run: (§1)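 Fixed in 4% paraformaldehyde, permeabilized with 0.5% Triton X-100 for 15 min, goat serum blocked. Anti-tubulin antibody 2 h at 4 °C, then fluorescent secondary antibody and DAPI nuclear counterstain. Imaged by confocal microscopy.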

[2] = Binding affinity to pig brain tubulin at 30 degree C without preincubation; type: tissue-based, Sus scrofa
How it was run: (§2)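 Porcine brain tubulin purified by three assembly/disassembly cycles and phosphocellulose chromatography. Mixed with graded compound concentrations in PEM (100 mM PIPES, 1 mM EGTA, 1 mM MgCl2) with 1 mM GTP and 5% glycerol. Polymerization followed at 37 °C by light scattering at 340 nm; variants ran at 30 °C, or with 5 min preincubation before GTP addition. IC50 reported.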

B16-F0 [3] = assay: Induction of microtubule destabilization in mouse B16-F0 cells assessed as short and wrapped structure at 40 nM measured after 6 hrs by DAPI staining based immunofluorescent assay relative to control; type: cell-based; how it was run: as §1
A549 = assay: Antiproliferative activity against human A549 cells assessed as inhibition of cell proliferation measured after 48 hrs by CCK-8 assay; type: functional, cell-based; conditions: A549, 48 h
How it was run: (§3)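 RPMI-1640 with 10% FBS, 37 °C, 5% CO2. Cells seeded at 1-3 × 10^4/well and exposed to 0.00098–64 μM (nine 4-fold steps) or 0.1% DMSO vehicle for 48 h. CCK-8 then added for 4 h; absorbance read at 450 nm. IC50 taken from dose–response curves; mean ± SD of three independent experiments.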

MCF7 [4] = assay: Antiproliferative activity against human MCF7 cells assessed as inhibition of cell proliferation measured after 48 hrs by CCK-8 assay; type: functional, cell-based; conditions: MCF7, 48 h
[5] = Binding affinity to pig brain tubulin at 37 degree C preincubated for 5 mins; type: tissue-based, Sus scrofa; how it was run: as §2
HeLa = assay: Antiproliferative activity against human HeLa cells assessed as inhibition of cell proliferation measured after 48 hrs by CCK-8 assay; type: functional, cell-based; how it was run: as §3
B16-F0 [6] = assay: Antiproliferative activity against mouse B16-F0 cells assessed as inhibition of cell proliferation measured after 48 hrs by CCK-8 assay; type: functional, cell-based; conditions: B16F0, 48 h; how it was run: as §3
MCF7 [7] = assay: Induction of cell cycle arrest in human MCF7 cells assessed as accumulation of cells at G2/M phase measured after 48 hrs by FACS Calibur flow cytometry in relative to control; type: functional, cell-based
How it was run: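 MCF-7 cells plated for 24 h, then exposed to compound (5 or 10 nM; DMSO control) for 48 h. Fixed in 70% ethanol at 4 °C for 12 h, then RNase A and propidium iodide staining for 30 min. DNA content measured by flow cytometry.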

B16-F0 [8] = assay: Antitumour activity against mouse B16-F0 cells transplanted in C57/BL mouse assessed as decrease in tumour volume at 10 mg/kg, ip measured after 16 days in relative to control; type: functional; design: scale not given: the % may be the effect or the level left; conditions: time 16 day
B16-F0 [9] = assay: Antitumour activity against mouse B16-F0 cells transplanted in C57/BL mouse assessed as decrease in tumour volume at 20 mg/kg, ip measured after 16 days in relative to control; type: functional; design: scale not given: the % may be the effect or the level left; conditions: time 16 day
[10] = Toxicity in C57/BL mouse […] with mouse B16-F0 cells assessed as liver histology at 10 to 20 mg/kg, ip measured after 16 days by H and E staining method in relative to control; type: organism-based; conditions: in vivo, 384 h, dose 10-20 mg/kg, time 16 day
B16-F0 [11] = assay: Antitumour activity against mouse B16-F0 cells transplanted in C57/BL mouse assessed as decrease in tumour weight at 10 mg/kg, ip measured after 16 days in relative to control; type: functional; design: scale not given: the % may be the effect or the level left; conditions: time 16 day
B16-F0 [12] = assay: Inhibition of tubulin polymerization in mouse B16-F0 cells at 160 nM measured after 6 hrs by DAPI staining based immunofluorescent assay relative to control; type: cell-based; conditions: dose 40.0 nM, in the assay text read “at 40 nM” for “at 160 nM”; how it was run: as §1
[13] = Inhibition of pig brain tubulin polymerization measured by light scattering based spectrophotometer method; type: tissue-based, Sus scrofa; how it was run: as §2
[14] = Toxicity in C57/BL mouse […] with mouse B16-F0 cells assessed as body weight loss at 10 to 20 mg/kg, ip measured after 16 days in relative to control; type: organism-based; conditions: in vivo, 384 h, dose 10-20 mg/kg, time 16 day
[15] = Toxicity in C57/BL mouse […] with mouse B16-F0 cells assessed as kidney histology at 10 to 20 mg/kg, ip measured after 16 days by H and E staining method in relative to control; type: organism-based; conditions: in vivo, 384 h, dose 10-20 mg/kg, time 16 day
[16] = Metabolic stability in human liver microsomes assessed as half life in presence of NADPH at 0.5 uM measured after 4 hrs by LC/MS method; type: ADME, Microsome
MCF7 [17] = assay: Inhibition of cell migration in human MCF7 cells measured after 24 hrs by phase contrast microscopy based wound healing assay relative to control; type: functional; conditions: dose 10-40 nM
How it was run: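 Confluent MCF-7 monolayers, grown 24 h, scratched with a pipette tip and washed with PBS. Medium with 0, 10, 20 or 40 nM compound added. Wounds photographed by phase contrast at 0 and 24 h; migration distance measured manually.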

B16-F0 [18] = assay: Antitumour activity against mouse B16-F0 cells transplanted in C57/BL mouse assessed as decrease in tumour weight at 20 mg/kg, ip measured after 16 days in relative to control; type: functional; design: scale not given: the % may be the effect or the level left; conditions: time 16 day
[19] = Binding affinity to pig brain tubulin at 37 degree C without preincubation; type: tissue-based, Sus scrofa; how it was run: as §2
HCT-116 = assay: Antiproliferative activity against human HCT-116 cells assessed as inhibition of cell proliferation measured after 48 hrs by CCK-8 assay; type: functional, cell-based; conditions: HCT-116, 48 h; how it was run: as §3
[20] = Metabolic stability in mouse liver microsomes assessed as half life in presence of NADPH at 0.5 uM measured after 4 hrs by LC/MS method; type: ADME, Microsome

IC50 [2]: 2100 nM | IC50 (A549): 3 nM | IC50 (MCF7 [4]): 47 nM | IC50 [5]: 1600 nM | IC50 (HeLa): 21 nM | IC50 (B16-F0 [6]): 21 nM | IC50 [13]: 2100 nM | half-life at 0.5 µM [16]: 125 min | IC50 [19]: 2100 nM | IC50 (HCT-116): 48 nM | half-life at 0.5 µM [20]: 120 min
Structure (SMILES): COc1cc(-c2ccnc3cc(-c4ccc(C)cc4)nn23)cc(OC)c1OC
inhibition (B16-F0 [1]): Active | Activity (B16-F0 [3]): Active | Activity (MCF7 [7]): Active | Activity (B16-F0 [8]): 40.1% | Activity (B16-F0 [9]): 77.4% | Activity [10]: Non-Toxic | Activity (B16-F0 [11]): 38.6% | inhibition (B16-F0 [12]): Active | Activity [14]: Non-Toxic | Activity [15]: Non-Toxic | inhibition (MCF7 [17]): Active | Activity (B16-F0 [18]): 74.5%
